The values that follow come from ChEMBL document CHEMBL4145692, “Discovery of a Locally and Orally Active CXCL12 Neutraligand (LIT-927) with Anti-inflammatory Effect in a Murine Model of Allergic Airway Hypereosinophilia” (J Med Chem, 2018).

Active and inactive are the calls of the source. The rule behind the calls is not given here.

Data set [1] has as its target T1, C-C motif chemokine 5 (Homo sapiens) (UniProt P13501).
T1 sequence (whole entry): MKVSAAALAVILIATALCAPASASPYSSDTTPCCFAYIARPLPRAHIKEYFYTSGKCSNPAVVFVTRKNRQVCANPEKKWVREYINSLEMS
Description: Binding affinity to CCL5 (unknown origin) assessed as inhibition of CCL5-induced increase in intracellular calcium level in EGFP-tagged CCR5 expressing HEK cells at 10 uM. On the technique in general: A change in cytosolic calcium serves as a functional read-out for many receptors and channels.

Data set [2] in a line: Chemical stability in pH 7.4 PBS buffer assessed as parent compound remaining at 10 uM incubated for 24 hrs by RP-HPLC method. Type of data set: physicochemical. The note with it: read-out: Stability. The gist of the method:
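Compound diluted from DMSO stock to 10 μM final (1% DMSO) in PBS pH 7.4, or in PBS with 10% w/w (2-hydroxypropyl)-β-cyclodextrin. Sampled at t0, 2, 4, 6 and 24 h and injected directly onto RP-HPLC. Percent remaining relative to t0 from peak area.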

Data set [3] deals with Mus musculus. Description: Inhibition of eosinophil infiltration in Balb/c mouse model of 8 day model of allergic eosinophilic airway inflammation dosed intranasally 2 hrs before ovalbumin challenge by hemocytometry. Type of data set: functional, organism-based. The gist of the method: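 Same intranasal OVA model with dose-response treatment in PBS/Cdx 10% given 2 h before each challenge. Percent inhibition of BAL eosinophil recruitment; mean ± SEM, n=6/group.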

For data set [4], the target named is C-C motif chemokine 2 (Homo sapiens) (UniProt P13500). Description: Binding affinity to CCL2 (unknown origin) assessed as inhibition of CCL2-induced increase in intracellular calcium level in EGFP-tagged CCR2 expressing HEK cells at 10 uM.
Data set [5] relates to Mus musculus. Description: Toxicity in Balb/c mouse model of hypereosinophilia assessed as induction of heart lesions at 350 umol/kg, ip dosed daily 2 hrs before allergen challenge for […] and measured 24 hrs after last dose by Gomori's trichrome staining based histological analysis. Type of data set: organism-based. The note with it: in vivo.
In data set [6] the test system is Mus musculus. Description: Inhibition of macrophages infiltration in Balb/c mouse model of 8 day model of allergic eosinophilic airway inflammation at 300 nmol/kg dosed intranasally 2 hrs before ovalbumin challenge by hemocytometry. Type of data set: functional, organism-based.
The test system of data set [7] is Mus musculus. Description: Toxicity in Balb/c mouse model of hypereosinophilia assessed as induction of bristly hair at 350 umol/kg, ip dosed daily 2 hrs before allergen challenge for 10 days and measured 24 hrs after last dose. The note with it: in vivo. Type of data set: organism-based. The gist of the method: (§1)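 Mice given 10 daily administrations at 350 μmol/kg. Monitored for weight loss and for signs of toxicity, including prostration and bristly hair.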

Data set [8] relates to Mus musculus. Description: Toxicity in Balb/c mouse model of hypereosinophilia assessed as reduction in body weight at 12.6 umol/kg, ip dosed daily 2 hrs before allergen challenge for 3 days and measured 24 hrs after last dose. Type of data set: organism-based. The note with it: in vivo. The gist of the method: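 Same OVA model with i.p. dosing 2 h before each of the three challenges: neutraligands 350 μmol/kg in PBS/CMC 1%, AMD3100 12.6 μmol/kg, dexamethasone 2.5 μmol/kg. Body and spleen weight loss recorded 24 h after three daily administrations; n=6/group.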

Data set [9] relates to Mus musculus. Description: Toxicity in Balb/c mouse model of hypereosinophilia assessed as reduction in body weight at 350 umol/kg, ip dosed daily 2 hrs before allergen challenge for 10 days and measured 24 hrs after last dose. Type of data set: organism-based. The note with it: in vivo. Put shortly: as §1
The nature of data set [10]: Thermodynamic solubility in pH 7.4 PBS/Cdx buffer incubated for 24 hrs at 22 degC by HPLC method. Type of data set: physicochemical. The note with it: read-out: Therm_solubility. The gist of the method: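 Powder dissolved to saturation in pH 7.4 PBS (100 mM sodium phosphate, 150 mM NaCl), or in PBS with 10% Cdx, and shaken 24 h. After centrifugation, supernatant quantified by HPLC against a per-compound calibration line prepared from the DMSO stock.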

For data set [11], the target named is T2, C-C motif chemokine 22 (Homo sapiens) (UniProt O00626).
T2 sequence (whole entry): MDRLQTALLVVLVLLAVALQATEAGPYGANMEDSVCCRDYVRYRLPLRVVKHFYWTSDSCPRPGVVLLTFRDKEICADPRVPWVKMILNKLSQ
Description: Binding affinity to CCL22 (unknown origin) assessed as inhibition of CCL22-induced increase in intracellular calcium level in EGFP-tagged CCR4 expressing HEK cells at 10 uM.

Data set [12] in a line: Stability in presence of GSH assessed as Michael acceptor reactivity by measuring GSH adduct formation after 2 hrs at 37 degC by LC-MS/MS method. Type of data set: physicochemical. Put shortly: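 Compound 200 μM with 500 μM reduced GSH in methanol/50 mM carbonate buffer pH 8. Aliquots taken at 1 min and 2 h, diluted 1/40, and analysed by LC-MS/MS for GSH-conjugate formation.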

The target in data set [13] is Stromal cell-derived factor 1 (Homo sapiens, UniProt P48061). Description: Binding affinity to CXCL12 (unknown origin) assessed as changes in tryptophan fluorescence intensity. Put shortly: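 Intrinsic Trp fluorescence of CXCL12 (2 μM in Hepes buffer), excitation 285 nm, emission 340 nm, titrated with increasing compound. Kd obtained by fitting a 1:1 binding quadratic model with chemokine fixed at 2 μM. Mean ± SD of three independent experiments.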

Data set [14] has as its system Mus musculus. Description: Toxicity in Balb/c mouse model of hypereosinophilia assessed as prostration at 350 umol/kg, ip dosed daily 2 hrs before allergen challenge for 10 days and measured 24 hrs after last dose. The note with it: in vivo. Type of data set: organism-based. Put shortly:
as §1

Chain of C-C motif chemokine 2 (Homo sapiens) (P13500 24-99 limits assumed): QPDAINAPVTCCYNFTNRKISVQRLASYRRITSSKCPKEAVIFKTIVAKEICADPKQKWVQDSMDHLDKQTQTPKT
Chain of Stromal cell-derived factor 1 (P48061 whole entry): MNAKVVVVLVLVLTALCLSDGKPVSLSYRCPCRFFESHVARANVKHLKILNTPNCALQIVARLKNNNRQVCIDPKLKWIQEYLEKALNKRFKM

As usually defined, the Kd is the concentration at which binding is half-saturated. In the case of `COc1cc(-c2cc(-c3ccc(Cl)cc3)nc(=O)[nH]2)ccc1O`, the inhibition result in data set [1], in data set [4], in [6] and in [11] was “inactive” each time. The remaining at 24 h, 10 µM in data set [2] came to 100%. Moreover, in data set [3], the IC50 is 310 nmol/kg. Further, the Activity entry in data set [5], in data set [7], in data set [8], in [9] and in [14] was “Non-Toxic” each time. Besides, the solubility thermodynamic at 24 h in [10] was more than 5 mM. Also, the Stability entry in [12] is on record as “Stable”. Also, the equilibrium dissociation constant (Kd) in [13] came out at 780 nM.
